Results published in ChEMBL document CHEMBL3352718, “CB2-selective cannabinoid receptor ligands: synthesis, pharmacological evaluation, and molecular modeling investigation of 1,8-Naphthyridin-2(1H)-one-3-carboxamides” (J Med Chem, 2014).

target: Cannabinoid receptor 1 (Homo sapiens, UniProt P21554); experiment: Displacement of [3H]CP-55,940 from human recombinant CB1R expressed in HEK-293 cells after 90 mins by liquid scintillation counting; design: species or system HEK293; settings: not given
Sequence (P21554 whole entry): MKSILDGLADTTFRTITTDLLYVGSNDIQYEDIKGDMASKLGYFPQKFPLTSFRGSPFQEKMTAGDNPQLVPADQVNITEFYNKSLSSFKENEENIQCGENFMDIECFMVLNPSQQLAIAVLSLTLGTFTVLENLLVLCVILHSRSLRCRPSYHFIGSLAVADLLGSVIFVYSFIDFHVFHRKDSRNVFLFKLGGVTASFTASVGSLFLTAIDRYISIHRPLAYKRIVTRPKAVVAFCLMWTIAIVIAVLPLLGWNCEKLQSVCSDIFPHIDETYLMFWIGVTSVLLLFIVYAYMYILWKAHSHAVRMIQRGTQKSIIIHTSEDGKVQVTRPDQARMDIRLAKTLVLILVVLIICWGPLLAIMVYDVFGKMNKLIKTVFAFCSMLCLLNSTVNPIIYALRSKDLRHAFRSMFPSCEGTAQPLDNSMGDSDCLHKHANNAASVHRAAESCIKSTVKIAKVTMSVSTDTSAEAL

SMILES	Ki [nM]
C[C@H]1CC[C@H](NC(=O)c2cc3cc(-c4ccco4)cnc3n(Cc3ccc(F)cc3)c2=O)CC1	> 10000
CC1CCC(NC(=O)c2cc3cc(-c4ccco4)cnc3n(Cc3ccc(F)cc3)c2=O)CC1 (stereo not drawn)	3440
CC1CCC(NC(=O)c2cc3cccnc3n(CCCCC(=O)O)c2=O)CC1 (stereo not drawn)	> 10000
COc1ccc(-c2cnc3c(c2)cc(C(=O)NC2CCC(C)CC2)c(=O)n3Cc2ccc(F)cc2)cc1 (stereo not drawn)	3260
CCOC(=O)CCCn1c(=O)c(C(=O)NC2CCC(C)CC2)cc2cccnc21 (stereo not drawn)	> 10000
CCCCCn1c(=O)c(C(=O)NC2CCC(C)CC2)cc2cccnc21 (stereo not drawn)	908
CC1CCC(NC(=O)c2cc3cc(-c4ccco4)cnc3n(CCN3CCOCC3)c2=O)CC1 (stereo not drawn)	52.9
C[C@H]1CC[C@@H](NC(=O)c2cc3cc(-c4cccs4)cnc3n(Cc3ccc(F)cc3)c2=O)CC1	472
CC1CCC(NC(=O)c2cc3cccnc3n(CCCCF)c2=O)CC1 (stereo not drawn)	1010
C[C@H]1CC[C@@H](NC(=O)c2cc3cc(Br)cnc3n(Cc3ccc(F)cc3)c2=O)CC1	121
CC1CCC(NC(=O)c2cc3cc(-c4cccs4)cnc3n(CCN3CCOCC3)c2=O)CC1 (stereo not drawn)	32.7
C[C@H]1CC[C@H](NC(=O)c2cc3cc(Br)cnc3n(Cc3ccc(F)cc3)c2=O)CC1	166
CC1CCC(NC(=O)c2cc3cccnc3n(CCO)c2=O)CC1 (stereo not drawn)	> 10000
COC(=O)CCCCn1c(=O)c(C(=O)NC2CCC(C)CC2)cc2cccnc21 (stereo not drawn)	> 10000
COc1ccc(-c2cnc3c(c2)cc(C(=O)NC2CCC(C)CC2)c(=O)n3CCN2CCOCC2)cc1 (stereo not drawn)	> 10000
CC1CCC(NC(=O)c2cc3cccnc3n(CCCO)c2=O)CC1 (stereo not drawn)	> 10000

SMILES	Ki [nM]
CCOC(=O)CCn1c(=O)c(C(=O)NC2CCC(C)CC2)cc2cccnc21 (stereo not drawn)	> 10000
CC1CCC(NC(=O)c2cc3cccnc3n(CCCCCO)c2=O)CC1 (stereo not drawn)	> 10000
CC1CCC(NC(=O)c2cc3cccnc3n(CCCC(=O)O)c2=O)CC1 (stereo not drawn)	> 10000
C[C@H]1CC[C@@H](NC(=O)c2cc3cc(-c4ccco4)cnc3n(Cc3ccc(F)cc3)c2=O)CC1	4060
CC1CCC(NC(=O)c2cc3cccnc3n(CCCCO)c2=O)CC1 (stereo not drawn)	> 10000
CC1CCC(NC(=O)c2cc3cccnc3n(CCC(=O)O)c2=O)CC1 (stereo not drawn)	> 10000
CC1CCC(NC(=O)c2cc3cc(Br)cnc3n(Cc3ccc(F)cc3)c2=O)CC1 (stereo not drawn)	96.1
C[C@H]1CC[C@H](NC(=O)c2cc3cc(-c4cccs4)cnc3n(Cc3ccc(F)cc3)c2=O)CC1	430
CC1CCC(NC(=O)c2cc3cccnc3n(CCCCCF)c2=O)CC1 (stereo not drawn)	22.6
CC1CCC(NC(=O)c2cc3cccnc3n(CCCCCCO)c2=O)CC1 (stereo not drawn)	> 10000
CCCCn1c(=O)c(C(=O)NC2CCC(C)CC2)cc2cccnc21 (stereo not drawn)	2310
CC1CCC(NC(=O)c2cc3cc(Br)cnc3n(CCN3CCOCC3)c2=O)CC1 (stereo not drawn)	750
CC1CCC(NC(=O)c2cc3cc(-c4cccs4)cnc3n(Cc3ccc(F)cc3)c2=O)CC1 (stereo not drawn)	3280
CC1CCC(NC(=O)c2cc3cc(-c4ccc(F)cc4)cnc3n(Cc3ccc(F)cc3)c2=O)CC1 (stereo not drawn)	> 10000
CC1CCC(NC(=O)c2cc3cc(-c4ccc(F)cc4)cnc3n(CCN3CCOCC3)c2=O)CC1 (stereo not drawn)	66.7
CC1CCC(NC(=O)c2cc3cccnc3n(CCCCCCF)c2=O)CC1 (stereo not drawn)	35.7

target: T1, Cannabinoid receptor 2 (Homo sapiens, UniProt P34972); experiment: Displacement of [3H]CP-55,940 from human recombinant CB2R expressed in HEK-293 cells after 90 mins by liquid scintillation counting; design: species or system HEK293; settings: not given
T1 sequence (P34972 whole entry): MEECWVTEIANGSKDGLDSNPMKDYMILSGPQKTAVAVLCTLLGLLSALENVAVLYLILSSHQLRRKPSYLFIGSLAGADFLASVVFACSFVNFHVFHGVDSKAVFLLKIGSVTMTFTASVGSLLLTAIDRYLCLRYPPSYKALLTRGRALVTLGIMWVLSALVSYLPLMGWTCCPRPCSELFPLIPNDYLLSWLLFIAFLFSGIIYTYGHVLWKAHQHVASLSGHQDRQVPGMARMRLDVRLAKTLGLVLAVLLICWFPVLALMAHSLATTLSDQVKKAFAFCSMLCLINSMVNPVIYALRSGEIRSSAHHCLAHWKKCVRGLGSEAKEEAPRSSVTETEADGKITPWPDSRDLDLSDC

SMILES	Ki [nM]	IC50 [nM]
C[C@H]1CC[C@H](NC(=O)c2cc3cc(-c4ccco4)cnc3n(Cc3ccc(F)cc3)c2=O)CC1	94.2	–
CC1CCC(NC(=O)c2cc3cc(-c4ccco4)cnc3n(Cc3ccc(F)cc3)c2=O)CC1 (stereo not drawn)	0.67	–
CC1CCC(NC(=O)c2cc3cccnc3n(CCCCC(=O)O)c2=O)CC1 (stereo not drawn)	1340	–
COc1ccc(-c2cnc3c(c2)cc(C(=O)NC2CCC(C)CC2)c(=O)n3Cc2ccc(F)cc2)cc1 (stereo not drawn)	3.83	–
CCOC(=O)CCCn1c(=O)c(C(=O)NC2CCC(C)CC2)cc2cccnc21 (stereo not drawn)	62.6	–
CCCCCn1c(=O)c(C(=O)NC2CCC(C)CC2)cc2cccnc21 (stereo not drawn)	2.82	–
CC1CCC(NC(=O)c2cc3cc(-c4ccco4)cnc3n(CCN3CCOCC3)c2=O)CC1 (stereo not drawn)	0.35	–
C[C@H]1CC[C@@H](NC(=O)c2cc3cc(-c4cccs4)cnc3n(Cc3ccc(F)cc3)c2=O)CC1	0.96	–
CC1CCC(NC(=O)c2cc3cccnc3n(Cc3ccc(F)cc3)c2=O)CC1 (stereo not drawn)	–	1.37
CC1CCC(NC(=O)c2cc3cccnc3n(CCCCF)c2=O)CC1 (stereo not drawn)	1.36	5.35
C[C@H]1CC[C@@H](NC(=O)c2cc3cc(Br)cnc3n(Cc3ccc(F)cc3)c2=O)CC1	0.12	–
CC1CCC(NC(=O)c2cc3cc(-c4cccs4)cnc3n(CCN3CCOCC3)c2=O)CC1 (stereo not drawn)	0.17	–
C[C@H]1CC[C@H](NC(=O)c2cc3cc(Br)cnc3n(Cc3ccc(F)cc3)c2=O)CC1	1.12	–
CC1CCC(NC(=O)c2cc3cccnc3n(CCO)c2=O)CC1 (stereo not drawn)	2100	–
COC(=O)CCCCn1c(=O)c(C(=O)NC2CCC(C)CC2)cc2cccnc21 (stereo not drawn)	27.1	–
COc1ccc(-c2cnc3c(c2)cc(C(=O)NC2CCC(C)CC2)c(=O)n3CCN2CCOCC2)cc1 (stereo not drawn)	1.47	–
CC1CCC(NC(=O)c2cc3cccnc3n(CCCO)c2=O)CC1 (stereo not drawn)	129	–

SMILES	Ki [nM]	IC50 [nM]
CCOC(=O)CCn1c(=O)c(C(=O)NC2CCC(C)CC2)cc2cccnc21 (stereo not drawn)	176	–
CC1CCC(NC(=O)c2cc3cccnc3n(CCCCCO)c2=O)CC1 (stereo not drawn)	3.6	–
CC1CCC(NC(=O)c2cc3cccnc3n(CCCC(=O)O)c2=O)CC1 (stereo not drawn)	2470	–
C[C@H]1CC[C@@H](NC(=O)c2cc3cc(-c4ccco4)cnc3n(Cc3ccc(F)cc3)c2=O)CC1	0.27	–
CC1CCC(NC(=O)c2cc3cccnc3n(CCCCO)c2=O)CC1 (stereo not drawn)	53.3	210
CC1CCC(NC(=O)c2cc3cccnc3n(CCC(=O)O)c2=O)CC1 (stereo not drawn)	1390	–
CC1CCC(NC(=O)c2cc3cc(Br)cnc3n(Cc3ccc(F)cc3)c2=O)CC1 (stereo not drawn)	0.18	0.72
C[C@H]1CC[C@H](NC(=O)c2cc3cc(-c4cccs4)cnc3n(Cc3ccc(F)cc3)c2=O)CC1	65.6	–
CC1CCC(NC(=O)c2cc3cccnc3n(CCCCCF)c2=O)CC1 (stereo not drawn)	0.56	–
CC1CCC(NC(=O)c2cc3cccnc3n(CCCCCCO)c2=O)CC1 (stereo not drawn)	18	–
CCCCn1c(=O)c(C(=O)NC2CCC(C)CC2)cc2cccnc21 (stereo not drawn)	3.9	–
CC1CCC(NC(=O)c2cc3cc(Br)cnc3n(CCN3CCOCC3)c2=O)CC1 (stereo not drawn)	1.26	–
CC1CCC(NC(=O)c2cc3cc(-c4cccs4)cnc3n(Cc3ccc(F)cc3)c2=O)CC1 (stereo not drawn)	1.85	–
CC1CCC(NC(=O)c2cc3cc(-c4ccc(F)cc4)cnc3n(Cc3ccc(F)cc3)c2=O)CC1 (stereo not drawn)	2.17	–
CC1CCC(NC(=O)c2cc3cc(-c4ccc(F)cc4)cnc3n(CCN3CCOCC3)c2=O)CC1 (stereo not drawn)	0.68	–
CC1CCC(NC(=O)c2cc3cccnc3n(CCCCCCF)c2=O)CC1 (stereo not drawn)	1.46	–

test system: HEK293; experiment: Selectivity ratio of Ki for human recombinant CB1R expressed in HEK-293 cells to Ki for human recombinant CB2R expressed in HEK-293 cells; assay type: cell-based; settings: not given

SMILES	Ratio Ki
C[C@H]1CC[C@H](NC(=O)c2cc3cc(-c4ccco4)cnc3n(Cc3ccc(F)cc3)c2=O)CC1	> 106
CC1CCC(NC(=O)c2cc3cc(-c4ccco4)cnc3n(Cc3ccc(F)cc3)c2=O)CC1 (stereo not drawn)	5140
COc1ccc(-c2cnc3c(c2)cc(C(=O)NC2CCC(C)CC2)c(=O)n3Cc2ccc(F)cc2)cc1 (stereo not drawn)	851
CCCCCn1c(=O)c(C(=O)NC2CCC(C)CC2)cc2cccnc21 (stereo not drawn)	322
CC1CCC(NC(=O)c2cc3cc(-c4ccco4)cnc3n(CCN3CCOCC3)c2=O)CC1 (stereo not drawn)	151
C[C@H]1CC[C@@H](NC(=O)c2cc3cc(-c4cccs4)cnc3n(Cc3ccc(F)cc3)c2=O)CC1	491
CC1CCC(NC(=O)c2cc3cccnc3n(Cc3ccc(F)cc3)c2=O)CC1 (stereo not drawn)	222
CC1CCC(NC(=O)c2cc3cccnc3n(CCCCF)c2=O)CC1 (stereo not drawn)	743
C[C@H]1CC[C@@H](NC(=O)c2cc3cc(Br)cnc3n(Cc3ccc(F)cc3)c2=O)CC1	1010
CC1CCC(NC(=O)c2cc3cc(-c4cccs4)cnc3n(CCN3CCOCC3)c2=O)CC1 (stereo not drawn)	192
C[C@H]1CC[C@H](NC(=O)c2cc3cc(Br)cnc3n(Cc3ccc(F)cc3)c2=O)CC1	148
CCCC(C)(C)c1ccc2c(c1)OC(C)(C)[C@@H]1CC=C(C)C[C@@H]21	226
C[C@H]1CC[C@@H](NC(=O)c2cc3cc(-c4ccco4)cnc3n(Cc3ccc(F)cc3)c2=O)CC1	15000
CC1CCC(NC(=O)c2cc3cc(Br)cnc3n(Cc3ccc(F)cc3)c2=O)CC1 (stereo not drawn)	534
C[C@H]1CC[C@H](NC(=O)c2cc3cc(-c4cccs4)cnc3n(Cc3ccc(F)cc3)c2=O)CC1	6.5
CC1CCC(NC(=O)c2cc3cccnc3n(CCCCCF)c2=O)CC1 (stereo not drawn)	40.3
CCCCn1c(=O)c(C(=O)NC2CCC(C)CC2)cc2cccnc21 (stereo not drawn)	593
CC1CCC(NC(=O)c2cc3cc(Br)cnc3n(CCN3CCOCC3)c2=O)CC1 (stereo not drawn)	595
CC1CCC(NC(=O)c2cc3cc(-c4cccs4)cnc3n(Cc3ccc(F)cc3)c2=O)CC1 (stereo not drawn)	1770
CC1CCC(NC(=O)c2cc3cccnc3n(CCN3CCOCC3)c2=O)CC1 (stereo not drawn)	526
CC1CCC(NC(=O)c2cc3cc(-c4ccc(F)cc4)cnc3n(CCN3CCOCC3)c2=O)CC1 (stereo not drawn)	98
CC1CCC(NC(=O)c2cc3cccnc3n(CCCCCCF)c2=O)CC1 (stereo not drawn)	24.4

target: T1, Cannabinoid receptor 2; experiment: Antagonist activity at human recombinant CB2R expressed in U2OS cells assessed as inhibition of WIN-55212-induced beta-arrestin-GFP binding to receptor preincubated for 15 mins by fluorescent microscopy; assay type: cell-based; settings: not given
In short: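 Same βarr2-GFP redistribution set-up in hCB2R U2OS cells on coverslips. […] Fixed in 4% paraformaldehyde, imaged by fluorescence microscopy. […] Three experiments in duplicate.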

SMILES	IC50 [nM]
COc1ccc(-c2cnc3c(c2)cc(C(=O)NC2CCC(C)CC2)c(=O)n3CCN2CCOCC2)cc1 (stereo not drawn)	54
CC1CCC(NC(=O)c2cc3cc(Br)cnc3n(Cc3ccc(F)cc3)c2=O)CC1 (stereo not drawn)	31.6
CC1CCC(NC(=O)c2cc3cc(Br)cnc3n(CCN3CCOCC3)c2=O)CC1 (stereo not drawn)	32.1

target: T1, Cannabinoid receptor 2; experiment: Agonist activity at human recombinant CB2R expressed in U2OS cells assessed as beta-arrestin-GFP binding to receptor […] by fluorescent microscopy; assay type: cell-based; settings: not given

SMILES	EC50 [nM]
CC1CCC(NC(=O)c2cc3cccnc3n(Cc3ccc(F)cc3)c2=O)CC1 (stereo not drawn)	29.6
CC1CCC(NC(=O)c2cc3cccnc3n(CCCCF)c2=O)CC1 (stereo not drawn)	21.8
CC1CCC(NC(=O)c2cc3cccnc3n(CCCCO)c2=O)CC1 (stereo not drawn)	23.7
CC1CCC(NC(=O)c2cc3cccnc3n(CCN3CCOCC3)c2=O)CC1 (stereo not drawn)	17.6

target: T1, Cannabinoid receptor 2; experiment: Agonist activity at human recombinant CB2R expressed in […] U2OS cells assessed as reduction in forskolin-mediated cAMP level after 30 mins by time-resolved fluorescence assay; assay type: functional, cell-based; settings: not given
In short: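 hCB2R-expressing U2OS cells in HBSS stimulation buffer with 0.1% BSA, 0.5 mM IBMX and 5 mM HEPES, pH 7.4, at 3000 cells/well. Cells treated with forskolin (10 μM final) and various ligand concentrations for 30 min at room temperature. cAMP measured by LANCE TR-FRET (Eu-cAMP tracer plus ULight antibody, 1 h in the dark, 615/665 nm) against a cAMP standard curve. Three experiments in triplicate.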

SMILES	EC50 [nM]
CC1CCC(NC(=O)c2cc3cccnc3n(Cc3ccc(F)cc3)c2=O)CC1 (stereo not drawn)	29.6
CC1CCC(NC(=O)c2cc3cccnc3n(CCCCF)c2=O)CC1 (stereo not drawn)	20.6
CC1CCC(NC(=O)c2cc3cccnc3n(CCN3CCOCC3)c2=O)CC1 (stereo not drawn)	28

target: T1, Cannabinoid receptor 2; experiment: Antagonist activity at human recombinant CB2R expressed in WIN-55212-stimulated U2OS cells assessed as increase in forskolin-mediated cAMP level after 30 mins by time-resolved fluorescence assay; assay type: functional, cell-based; settings: read-out: IC50

SMILES	IC50 [nM]
CC1CCC(NC(=O)c2cc3cc(Br)cnc3n(CCN3CCOCC3)c2=O)CC1 (stereo not drawn)	59.6

same assay, conditions: u2os

SMILES	IC50
COc1ccc(-c2cnc3c(c2)cc(C(=O)NC2CCC(C)CC2)c(=O)n3CCN2CCOCC2)cc1 (stereo not drawn)	ND(Insoluble)
CC1CCC(NC(=O)c2cc3cc(Br)cnc3n(Cc3ccc(F)cc3)c2=O)CC1 (stereo not drawn)	ND(Insoluble)
